The source of these data is ChEMBL document CHEMBL3994600, “Anthenosides L-U, Steroidal Glycosides with Unusual Structural Features from the Starfish Anthenea aspera” (J Nat Prod, 2016).

One data set has as its system Ehrlich. In words: Cytotoxicity against mouse Ehrlich carcinoma cells assessed as reduction in cell viability by MTT assay. It counts as cell-based. The essentials:
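Ehrlich ascites carcinoma (tetraploid strain) grown in the peritoneal cavity of 18–20 g CD-1 mice. Cells harvested 7−10 days after inoculation, washed twice in PBS pH 7.4 (450g, 5 min), resuspended in serum-free RPMI-1640 at about (1−2) × 10^6 cells/mL. Standard MTT viability read-out; at least triplicate, mean ± SD.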

The test system of data set [1] is RAW264.7. In words: Induction of ROS generation in mouse RAW264.7 cells at 10 uM after 24 hrs by 2,7-dichlorodihydrofluorescein diacetate staining based fluorescence assay. In kind it is cell-based. The settings on record: raw264.7, 24 h.
Data set [2] relates to RAW264.7. In words: Cytotoxicity against mouse RAW264.7 cells assessed as reduction in cell viability by MTT assay. It counts as cell-based. An outline of the steps:
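Macrophages (ATCC) grown in DMEM with 10% FBS at 37 °C, humidified 5% CO2. Viability by standard MTT method; at least triplicate, mean ± SD.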

The test system of a further data set is Splenocyte. In words: Cytotoxicity against Balb/c mouse splenocytes assessed as reduction in cell viability by MTT assay. In kind it is cell-based. The essentials:
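BALB/C spleen homogenized in PBS pH 7.4, filtered through nylon voile, washed three times by centrifugation (450g, 5 min), resuspended in PBS at (2−5) × 10^6 cells/mL. Viability measured by standard MTT method; at least triplicate, mean ± SD.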
Background: Formazan colour is commonly taken as a measure of viable cells.

In another data set the test system is Erythrocyte. In words: Hemolytic activity against CD-1 mouse erythrocytes after 1 hr by spectroscopic method. It counts as ADME, cell-based. The essentials: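 CD-1 mouse blood erythrocytes washed three times in PBS pH 7.4 (450g, 5 min), resuspended to OD700 1.5, kept on ice. Suspension mixed 9:1 with test solution at various concentrations, 37 °C for 1 h. Cells pelleted; supernatant hemoglobin read at 570 nm. Expressed as % hemolysis versus control; EC50 reported.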

In data set [3] the test system is RAW264.7. In words: Immunomodulatory activity in mouse RAW264.7 cells assessed as inhibition of LPS-induced ROS level at 10 uM after 24 hrs by 2,7-dichlorodihydrofluorescein diacetate staining based fluorescence assay relative to control. It counts as functional. The settings on record: RAW264.7, 24 h. An outline of the steps:
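Macrophages allowed to adhere 2 h at 37 °C, 5% CO2, then exposed to compounds at 10 μM for 24 h. In each experiment compounds were co-incubated with E. coli 055:B5 LPS (1.0 μg/mL). H2DCF-DA added (final 10 μM), 10 min at 37 °C. Fluorescence read at 485/518 nm; at least triplicate, mean ± SD, Student's t test (p < 0.05).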

In the case of `COC[C@@H](O)[C@@H]1O[C@@H](O[C@@H]2C3=C4C[C@@H](O[C@@H]5O[C@H](CO)[C@@H](O)[C@H](OC)[C@H]5O)[C@H]([C@H](C)/C=C/CC(C)C)[C@@]4(C)CC[C@@H]3[C@@]3(C)CC[C@@H](O)C[C@@H]3[C@@H]2O)[C@H](O)[C@H]1O`, the Activity entry with Ehrlich, with RAW264.7 [1], in the data set on RAW264.7 [2], with Splenocyte and with Erythrocyte was “Non-Toxic” throughout.

For the compound `COC[C@@H](O)[C@@H]1O[C@@H](O[C@@H]2CC3=C4[C@@H](O)[C@@H](O)[C@H]5C[C@H](O)CC[C@]5(C)[C@H]4CC[C@]3(C)[C@H]2[C@H](C)/C=C/[C@@H](C)C(C)C)[C@H](O)[C@H]1O`, the Activity result in the data set with Ehrlich, with RAW264.7 [1], with RAW264.7 [2], with Splenocyte and with Erythrocyte was “Non-Toxic” each time.

Consider `COC[C@@H](O)[C@@H]1O[C@@H](O[C@@H]2C3=C4C[C@@H](O[C@@H]5O[C@@H]([C@H](O)COC)[C@H](O)[C@H]5O)[C@H]([C@H](C)/C=C/[C@@H](C)C(C)C)[C@@]4(C)CC[C@@H]3[C@@]3(C)CC[C@@H](O)C[C@@H]3[C@@H]2O)[C@H](O)[C@H]1O`, for which the Activity result in the data set with Ehrlich, with RAW264.7 [1], with RAW264.7 [2], with Splenocyte and with Erythrocyte was “Non-Toxic” each time.

With `CO[C@@H]1[C@@H](O)[C@H](O[C@@H]2CC3=C4[C@@H](O)[C@@H](O)[C@H]5C[C@H](O)CC[C@]5(C)[C@H]4CC[C@]3(C)[C@H]2[C@H](C)/C=C/C(C)C)O[C@H](CO)[C@H]1O`, the Activity result in the data set with Ehrlich, with RAW264.7 [1], in the data set with RAW264.7 [2], in the data set on Splenocyte and with Erythrocyte was “Non-Toxic” each time.

In the case of `C=C(CC[C@@H](C)[C@H]1[C@H](O[C@@H]2O[C@@H]([C@H](O)COC)[C@H](O)[C@H]2O)CC2=C3[C@@H](O[C@@H]4O[C@@H]([C@H](O)CO)[C@H](OC)[C@H]4O)[C@@H](O)[C@H]4C[C@H](O)CC[C@]4(C)[C@H]3CC[C@@]21C)C(C)C`, the Activity result in the data set with Ehrlich, with RAW264.7 [1], in the data set on RAW264.7 [2], with Splenocyte and with Erythrocyte was “Non-Toxic” throughout.

For the compound `CO[C@@H]1[C@@H](O)[C@H](O[C@@H]2CC3=C4[C@@H](O)[C@@H](O)[C@H]5C[C@H](O)CC[C@]5(C)[C@H]4CC[C@]3(C)[C@H]2[C@H](C)/C=C/[C@@H](C)C(C)C)O[C@H](CO)[C@H]1O`, the Activity result with Ehrlich, in the data set on RAW264.7 [1], in the data set on RAW264.7 [2], with Splenocyte and with Erythrocyte was “Non-Toxic” in each case. In addition, the inhibition (commonly the percentage by which the read-out fell short of the control) at 10 µM in the data set on RAW264.7 [3] was 24%.

With `CO[C@@H]1[C@@H](O)[C@H](O[C@@H]2CC3=C4[C@@H](O)[C@@H](O)[C@H]5C[C@H](O)CC[C@]5(C)[C@H]4CC[C@]3(C)[C@H]2[C@H](C)/C=C/[C@@H](C)C(C)C)O[C@H]1[C@H](O)CO`, the Activity entry in the data set on Ehrlich, in the data set on RAW264.7 [1], with RAW264.7 [2], with Splenocyte and in the data set on Erythrocyte was “Non-Toxic” in each case.

For the compound `COC[C@@H](O)[C@@H]1O[C@@H](O[C@@H]2C3=C4C[C@@H](O[C@@H]5O[C@H](CO)[C@@H](O)[C@H](OC)[C@H]5O)[C@H]([C@H](C)CCCC(C)C)[C@@]4(C)CC[C@@H]3[C@@]3(C)CC[C@@H](O)C[C@@H]3[C@@H]2O)[C@H](O)[C@H]1O`, the Activity result with Ehrlich, with RAW264.7 [1], with RAW264.7 [2], in the data set with Splenocyte and in the data set with Erythrocyte was “Non-Toxic” each time.
